We go through three compounds from ChEMBL document CHEMBL1141543, “Protective effect of nitronyl nitroxide-amino acid conjugates on liver ischemia-reperfusion induced injury in rats” (Bioorg Med Chem Lett, 2008).

Calls of active or inactive are those of the source. No cut-off for these calls is given here.

The subject of assay [1] is Rattus norvegicus. Kind of assay: Protection against hepatic ischemia-reperfusion-induced injury assessed as effect on malondialdehyde level in Wistar rat liver at 30 mg/kg. In kind it is functional. In outline: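 Male Wistar rats given liver ischemia 30 min and reperfusion 2 h under pentobarbital anesthesia. Drug 30 mg/kg dosed 10 min before reperfusion and 1 h after it began; controls got saline. Liver frozen at -70 °C. MDA in liver mitochondria measured spectrophotometrically as thiobarbituric acid reactive substances (Buege and Aust method).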

In assay [2] the test system is Rattus norvegicus. Put plainly: Protection against hepatic ischemia-reperfusion-induced injury assessed as effect on aspartate aminotransferase level in Wistar rat liver at 30 mg/kg. The format is functional. In outline: (§1)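 Male Wistar rats, liver ischemia 30 min then reperfusion 2 h under sodium pentobarbital anesthesia (80 mg/kg). Drug 30 mg/kg given 10 min before reperfusion and again 1 h into reperfusion; sham and I/R controls received saline. n = 8 per group (sham n = 4). Serum ALT and AST measured as liver function; blood frozen at -70 °C until analysis.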

In assay [3] the test system is Rattus norvegicus. Put plainly: Protection against hepatic ischemia-reperfusion-induced injury assessed as effect on alanine aminotransferase level in Wistar rat liver at 30 mg/kg. The format is functional. In short, it runs like this:
as §1

Assay [4] relates to PC-12. Kind of assay: Nitric oxide radical scavenging activity in rat PC12 cells. The format is functional, cell-based. In short, it runs like this:
(§2)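 PC12 rat pheochromocytoma cells exposed to NO, H2O2 or ·OH. Test compound given either as pre-incubation before radical exposure or as incubation after exposure. Cell survival read by MTT reduction, used as the index of radical scavenging.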

Assay [5] has as its system PC-12. Put plainly: Hydrogen peroxide radical scavenging activity in rat PC12 cells. The format is functional, cell-based. In outline: as §2
For assay [6], the system named is PC-12. Kind of assay: Hydroxyl radical scavenging activity in rat PC12 cells. The format is functional, cell-based. In short, it runs like this: as §2
For assay [7], the system named is Aorta. Put plainly: Nitric oxide radical scavenging activity in rat thoracic aorta assessed as inhibition of acteylcholine-induced vasorelaxation at 100 umol. The format is functional, tissue-based.
In assay [8] the test system is Aorta. Put plainly: Nitric oxide radical scavenging activity in rat thoracic aorta assessed as inhibition of acteylcholine-induced vasorelaxation at 10 umol. In kind it is functional, tissue-based.
In assay [9] the test system is Aorta. Kind of assay: Nitric oxide radical scavenging activity in rat thoracic aorta assessed as inhibition of acteylcholine-induced vasorelaxation at 1 umol. In kind it is functional, tissue-based.
For assay [10], the system named is PC-12. Put plainly: Suppression of free radical-induced decrease in viability of rat PC12 cells. In kind it is functional, cell-based. In short, it runs like this:
as §2

In the case of `N=C(N)NCCC[C@H](N)C(=O)O` [ARGININE], the Activity in the assay on Rattus norvegicus [1] worked out at 3.82 nmol/mg; in the assay on Rattus norvegicus [2] it was 789 U/L; in the assay with Rattus norvegicus [3], 493 U/L.
For `CC1(C)N([O])C(c2ccc(OCC(=O)N[C@@H](CCCNC(=N)N)C(=O)O)cc2)=[N+]([O-])C1(C)C`, the EC50 came to 92.8 µM in the assay with PC-12 [4], 49 µM in the assay with PC-12 [5] and 98.9 µM in the assay on PC-12 [6]. Besides, the inhibition turned out to be 98.9% with Aorta [7], 74% with Aorta [8] and 28.7% with Aorta [9]. The Activity was 2.76 nmol/mg with Rattus norvegicus [1], 510 U/L in the assay on Rattus norvegicus [2] and 173 U/L with Rattus norvegicus [3]. The outcome in the assay with PC-12 [10] was Active.
As to `CC1(C)N([O])C(c2ccc(OCC(=O)N[C@@H](CCCCN)C(=O)O)cc2)=[N+]([O-])C1(C)C`, the EC50 with PC-12 [4] came out at 85.5 µM; in the assay with PC-12 [5] it was 26.8 µM; in the assay with PC-12 [6] it was 92.7 µM. Moreover, the inhibition in the assay with Aorta [7] is 85%; with Aorta [8] it was 60.7%; with Aorta [9], 24.8%. For the same compound, in the assay on PC-12 [10], the result was Active.
